Source: ChEMBL document CHEMBL1143725, “Alvaradoins E-N, antitumor and cytotoxic anthracenone C-glycosides from the leaves of Alvaradoa haitiensis” (J Nat Prod, 2007)
Active and inactive are the calls of the source. The calls are words filed in the database; no cut-off is given here.

Experiments:
KB = assay: Cytotoxicity against human KB cells; type: functional, cell-based
In short: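 Human oral epidermoid carcinoma (KB) cells were tested following previously established protocols. EC50 values were reported in μM as mean ± SEM from three separate experiments.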

P388 [1] = assay: Antitumor activity in P388 cells xenografted mouse at 0.2 mg/kg body weight, ip for 5 days/week relative to control; type: functional; conditions: route intraperitoneal
In short: (§1)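 Mice carried murine P388 lymphocytic leukemia cells implanted intraperitoneally. Treatment was given i.p. daily, 5 days per week. Activity was expressed as % T/C, treated versus control.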

P388 [2] = assay: Antitumor activity in iv dosed mouse implanted with P388 xenografts; type: functional, organism-based
In short: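 This was a P388 murine lymphocytic leukemia model in which both the leukemia cells and the treatment were delivered intravenously.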

P388 [3] = assay: Antitumor activity in P388 cells xenografted mouse at 0.4 mg/kg body weight, ip for 5 days/week relative to control; type: functional; conditions: route intraperitoneal; in short: as §1

Structure (SMILES)	EC50 (KB) [nM]	also measured
CC(=O)O[C@@H]1O[C@@H]([C@H]2c3cccc(O)c3C(=O)c3c(O)cc(C)cc32)[C@H](O)[C@@H](O)[C@H]1O [ALVARADOIN E]	50	Activity (P388 [1]): 125%; Activity (P388 [2]): inactive
CC(=O)O[C@H]1O[C@H]([C@@H]2c3cccc(O)c3C(=O)c3c(O)cc(C)cc32)[C@H](O)[C@@H](O)[C@H]1O [ALVARADOIN F]	65	Activity (P388 [2]): inactive; Activity (P388 [3]): 115%
CC(=O)O[C@H]1O[C@H]([C@@H]2c3cccc(O)c3C(=O)c3c(O)cc(C)cc32)[C@H](O)[C@@H](OC(=O)C=C(C)C)[C@H]1O [ALVARADOIN G]	650	
CC(=O)O[C@@H]1O[C@@H]([C@H]2c3cccc(O)c3C(=O)c3c(O)cc(C)cc32)[C@H](O)[C@@H](OC(=O)C=C(C)C)[C@H]1O [ALVARADOIN H]	1070	
CC(=O)O[C@H]1O[C@H]([C@@]2(O)c3cccc(O)c3C(=O)c3c(O)cc(C)cc32)[C@H](O)[C@@H](OC(=O)C=C(C)C)[C@H]1O [ALVARADOIN I]	12500	
CC(=O)O[C@H]1O[C@H]([C@]2(O)c3cccc(O)c3C(=O)c3c(O)cc(C)cc32)[C@H](O)[C@@H](OC(=O)C=C(C)C)[C@H]1O [ALVARADOIN J]	15900	
CC(C)=CC(=O)O[C@@H]1[C@H](O)[C@@H](O)[C@@H]([C@@H]2c3cccc(O)c3C(=O)c3c(O)cc(C)cc32)O[C@@H]1O [ALVARADOIN K]	270	
CC(C)=CC(=O)O[C@@H]1[C@H](O)[C@@H](O)[C@@H]([C@H]2c3cccc(O)c3C(=O)c3c(O)cc(C)cc32)O[C@@H]1O [ALVARADOIN L]	590	
CC(C)=CC(=O)O[C@@H]1[C@@H](O)[C@@H]([C@H]2c3cccc(O)c3C(=O)c3c(O)cc(C)cc32)O[C@H](O)[C@@H]1O [ALVARADOIN M]	380	
CC(=O)O[C@H]1O[C@H]([C@]2(O)c3cccc(O)c3C(=O)c3c(O)cc(C)cc32)[C@H](O)[C@@H](O)[C@H]1O [ALVARADOIN N]	2940	
CC[C@@]1(O)C(=O)OCc2c1cc1n(c2=O)Cc2cc3ccccc3nc2-1 [CAMPTOTHECIN]	3.6	
Cc1cc(O)c2c(c1)C(=O)c1cccc(O)c1C2=O [CHRYSOPHANOL]	> 20000	
